This passage reports inhibition, IC50 and Ratio results from ChEMBL document CHEMBL3286347, “Evaluation of anti-inflammatory activity of prenylated substances isolated from Morus alba and Morus nigra” (J Nat Prod, 2014).

Calls of active or inactive are those of the source. The rule behind the calls is not given here.

For assay [1], the system named is THP-1. Kind of assay: Antiinflammatory activity in human THP1 cells assessed as inhibition of IL-1beta secretion at 1 uM treated 1 hr before LPS challenge measured after 24 hrs by ELISA. In kind it is functional, cell-based. In short, it runs like this: (§1)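 THP-1 monocytes (RPMI 1640, 10% FBS, 37 °C, 5% CO2) differentiated to macrophages with PMA; pretreated 1 h with test agent at 1 μM in DMSO (0.1% final); LPS (E. coli 0111:B4) 1 μg/mL added, medium collected after 24 h and stored at −80 °C; secreted cytokine quantified by ELISA; vehicle and non-LPS controls; three independent experiments, mean ± SE.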
For orientation: An ELISA detects its analyte on a solid surface through an enzyme-linked reagent.

Assay [2] deals with Transcription factor p65 (Homo sapiens) (UniProt Q04206). Kind of assay: Inhibition of NFkappaB p65 nuclear translocation in LPS-induced human THP1 cells at 1 uM treated 1 hr before LPS challenge measured after 3 hrs using propidium iodide staining by fluorescence microscopic analysis. To be noted: THP-1. In kind it is cell-based. The procedure, abridged:
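PMA-differentiated THP-1 macrophages in serum-free RPMI (5 × 10^5 cells/mL) pretreated 1 h at 1 μM, then LPS 1 μg/mL final for 3 h; acetone-fixed, BSA-blocked, rabbit anti-p65 overnight at 4 °C, FITC anti-rabbit IgG 1 h, nuclei counterstained with propidium iodide 0.5 μg/mL; p65/nuclear colocalization viewed by fluorescence microscopy; three independent experiments.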

For assay [3], the system named is THP-1. Kind of assay: Cytotoxicity against human THP1 cells after 24 hrs by WST1 assay. To be noted: THP-1, 24 h. Type of assay: cell-based. The procedure, abridged:
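THP-1 monocyte suspension (5 × 10^5 cells/mL) exposed to compounds in DMSO, 30 down to 0.37 μM, DMSO 0.1% final; 24 h at 37 °C, 5% CO2; viability by WST-1 reagent; IC50 calculated from viability curves; triplicate, arithmetic mean ± SE.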

Assay [4] concerns THP-1. Kind of assay: Antiinflammatory activity in human THP1 cells assessed as inhibition of TNFalpha secretion at 1 uM treated 1 hr before LPS challenge measured after 24 hrs by ELISA. In kind it is functional, cell-based. The procedure, abridged:
as §1

In assay [5] the test system is THP-1. The experiment in a line: Ratio of prednisone to compound for antiinflammatory activity in human THP1 cells assessed as inhibition of TNFalpha secretion at 1 uM treated 1 hr before LPS challenge measured after 24 hrs by ELISA. Type of assay: functional.
The subject of another assay is A2780. Kind of assay: Cytotoxicity against human A2780 cells. Type of assay: cell-based.

Chain of Transcription factor p65 (Homo sapiens) (Q04206 whole entry): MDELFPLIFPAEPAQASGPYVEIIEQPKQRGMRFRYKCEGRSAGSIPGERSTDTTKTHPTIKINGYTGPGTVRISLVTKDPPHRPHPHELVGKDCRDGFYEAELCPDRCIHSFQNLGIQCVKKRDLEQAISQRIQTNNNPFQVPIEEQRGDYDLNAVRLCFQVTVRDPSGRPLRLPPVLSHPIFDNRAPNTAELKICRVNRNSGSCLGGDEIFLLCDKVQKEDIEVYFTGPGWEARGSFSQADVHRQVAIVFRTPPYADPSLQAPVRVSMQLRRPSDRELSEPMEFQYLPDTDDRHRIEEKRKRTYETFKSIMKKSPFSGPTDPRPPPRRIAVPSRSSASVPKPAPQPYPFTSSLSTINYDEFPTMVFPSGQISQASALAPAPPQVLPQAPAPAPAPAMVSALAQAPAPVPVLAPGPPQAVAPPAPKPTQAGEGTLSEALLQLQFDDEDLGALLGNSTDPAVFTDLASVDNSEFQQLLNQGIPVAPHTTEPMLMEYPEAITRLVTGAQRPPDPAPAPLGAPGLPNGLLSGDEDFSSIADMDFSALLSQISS

As to `CC(C)=CCc1c(-c2ccc(O)cc2O)oc2cc3c(c(O)c2c1=O)C=CC(C)(C)O3` [CUDRAFLAVONE B], the inhibition result with THP-1 [1] is “inactive”. Moreover, the inhibition entry (in assay [2]; in the assay with THP-1 [4]) was “Active” in each case. Besides, in the assay with THP-1 [3], the IC50 was > 10 µM.
`CC(C)=CCc1c(O)ccc(C(=O)[C@@H]2[C@@H](c3ccc(O)cc3O)CC(C)=C[C@H]2c2c(O)cc3c(c2O)C(=O)[C@@H]2Oc4cc(O)ccc4[C@]2(CC=C(C)C)O3)c1O`: the IC50 in the assay with THP-1 [3] stood at 4 µM.
With `CC1=C[C@@H]2c3c(O)cc(C=O)cc3OC3(c4ccc(O)c5c4OC(C)(C)C=C5)Oc4cc(O)ccc4[C@@H](C1)[C@H]23` (some centres undefined), half-maximal inhibition with THP-1 [3] (IC50) was put at 4.7 µM.
For `CC1(C)C=Cc2c(O)ccc([C@@H]3CC(=O)c4c(O)cc(O)cc4O3)c2O1`, the inhibition entry (in the assay with THP-1 [1]; in assay [2]; in the assay on THP-1 [4]) was “Active” throughout. Also, in the assay on THP-1 [3], the IC50 was > 10 µM.
On to `CC(C)=CCc1c(O)cc(-c2cc3ccc(O)cc3o2)cc1O` [MORACIN C], for which the inhibition result with THP-1 [1] was “inactive”. For the same molecule, half-maximal inhibition in the assay on THP-1 [3] (IC50) was put at 3.2 µM.
`C[C@@]12C=C(c3c(O)cc(-c4cc5ccc(O)cc5o4)cc3O)C[C@@H](C1)c1ccc(O)cc1O2` [MULBERROFURAN H]: the inhibition result with THP-1 [1] is “inactive”. Besides, the inhibition result in assay [2] is “Active”. In the assay with THP-1 [3], this molecule gave a concentration for half-maximal inhibition (IC50) of 3.2 µM.
Consider `CC(C)(O)CCc1c(-c2ccc(O)cc2O)oc2c3c(cc(O)c2c1=O)OC(C)(C)C=C3` [MORUSINOL], for which the inhibition entry (with THP-1 [1]; in assay [2]; with THP-1 [4]) was “Active” throughout. For the same molecule, the IC50 in the assay on THP-1 [3] amounted to 4.3 µM. The Ratio with THP-1 [5] is on record as 2.
As to `COc1c(O)cc2oc(-c3cc(O)cc(O)c3)cc2c1C/C=C(\C)CCC=C(C)C` [MULBERROFURAN Y], the inhibition result with THP-1 [1] is “Active”. This molecule returned an IC50 with THP-1 [3] of 4.8 µM.
For the molecule `CC(C)=CCC/C(C)=C/Cc1cc(C2CC(=O)c3c(O)cc(O)cc3O2)c(O)cc1O` (centres undefined) [KUWANON E], the inhibition entry with THP-1 [1] and in the assay on THP-1 [4] was “Active” in each case. For the same molecule, in the assay on THP-1 [3], the half-maximal inhibitory concentration (IC50) amounted to 4 µM.
Consider `CC(C)=CCc1c(O)ccc([C@@]23Oc4cc(O)ccc4[C@@H]4CC(C)=C[C@@H](c5c(O)cc(-c6cc7ccc(O)cc7o6)cc5O2)[C@H]43)c1O`, for which inhibition in the assay with A2780 was half-maximal at 1.2 µM (IC50).
`CC(C)=CCc1c(-c2ccc(O)cc2O)oc2c(CC=C(C)C)c(O)cc(O)c2c1=O` [KUWANON C]: the inhibition result in the assay with THP-1 [1] and with THP-1 [4] was “Active” in each case. Further, the midpoint of inhibition with THP-1 [3], the IC50, lay at 1.7 µM.

What is called IC50 is the midpoint of a concentration-inhibition curve. A lower IC50 goes with greater potency in that assay.
